Most compounds without a hit are left out; they make up all but 3.1% or so of the library.
CFTR F508del cor: F508del CFTR correction, initial screen, CFBE line, single point | hit rate 0.36% among 350,000 | activity (quench increase), % at 7.58 µM | AID 720511, 2013 | CFBE cells, YFP halide quenching; stimulated with forskolin plus potentiator P3; % fluorescence drop versus neutral controls;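 active means mean added fluorescence quench of at least 8% versus neutral control, with both replicates also reaching 8%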;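 further: cells transiently co-express mutant CFTR-F508del with the halide-sensitive YFP; corrector assay measuring rescue of mutant channel to the surface after 24 h compound exposure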
ERAP1 HTS inh: human ERAP1 aminopeptidase inhibitors, primary screen, biochemical, single point, plate reader. Endoplasmic reticulum aminopeptidase 1 (Homo sapiens), Q9NZ08. recombinant ERAP1, Leu-AMC fluorescence, 60 min. inhibition, % at 10.7 µM. hit rate 0.15% among 340,000;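 active means mean replicate inhibition of at least 30%, or all replicates individually reaching that 30% level; inactive means mean below 30% and not every replicate reaching it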;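 further: 0% = neutral control wells and 100% = L-leucinethiol positive control wells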
Target sequence (Q9NZ08 whole entry, looked up): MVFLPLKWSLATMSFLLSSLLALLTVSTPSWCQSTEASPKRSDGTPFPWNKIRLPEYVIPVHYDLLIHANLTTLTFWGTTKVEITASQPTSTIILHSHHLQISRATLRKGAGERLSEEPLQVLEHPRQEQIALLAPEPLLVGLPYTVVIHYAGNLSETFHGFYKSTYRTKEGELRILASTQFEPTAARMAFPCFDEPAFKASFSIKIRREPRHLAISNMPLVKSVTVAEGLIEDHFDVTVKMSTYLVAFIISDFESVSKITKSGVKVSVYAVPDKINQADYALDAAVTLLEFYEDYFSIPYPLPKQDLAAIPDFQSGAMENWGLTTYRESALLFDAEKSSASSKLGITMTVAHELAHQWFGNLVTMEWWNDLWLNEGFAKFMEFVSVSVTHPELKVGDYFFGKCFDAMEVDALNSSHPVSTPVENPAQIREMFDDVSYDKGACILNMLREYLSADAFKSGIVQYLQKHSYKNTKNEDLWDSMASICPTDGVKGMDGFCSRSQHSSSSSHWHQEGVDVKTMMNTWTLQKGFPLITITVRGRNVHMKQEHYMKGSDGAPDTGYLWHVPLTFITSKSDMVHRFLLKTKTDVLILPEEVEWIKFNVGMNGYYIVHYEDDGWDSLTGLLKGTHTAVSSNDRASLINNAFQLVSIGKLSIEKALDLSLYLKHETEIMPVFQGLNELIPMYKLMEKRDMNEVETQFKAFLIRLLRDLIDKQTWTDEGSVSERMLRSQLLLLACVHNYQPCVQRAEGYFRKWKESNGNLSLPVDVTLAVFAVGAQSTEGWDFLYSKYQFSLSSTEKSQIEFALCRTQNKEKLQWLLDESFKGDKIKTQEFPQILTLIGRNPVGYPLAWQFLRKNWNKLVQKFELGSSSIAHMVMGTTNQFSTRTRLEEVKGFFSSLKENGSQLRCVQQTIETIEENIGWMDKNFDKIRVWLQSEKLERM
Ecoli rRNA inh: reduced GFP signal of wild-type E. coli, primary screen, bacterial rRNA inhibitor project, GFP/RFP fluorescence, OD600, single point | AID 720706, 2013 | GFP signal change (wild-type ribosome), % (test concentration not listed) | E. coli WT GFP vs humanized-ribosome RFP mutants, 24 h; active compounds read low; DMSO median 0, no signal -100 | hit rate 1.6% among 350,000;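 active means significant combined selectivity score with lowered wild-type GFP, culture density cut under 30%, mutant RFP and density less affected; inactive means any of these conditions unmet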
SIRT5 block: SIRT5 desuccinylase inhibitors, primary screen, biochemical, fluorescence imaging, single point, set 5; NAD-dependent protein deacylase sirtuin-5, mitochondrial (Homo sapiens), Q9NXA8; inhibition, % at 15 µM; Purified SirT5, succinyl-peptide AMC, trypsin-coupled fluorescence; AID 652115, 2013; hit rate 1.1% among 330,000; in the data active means inhibition above about 15%
S100A4 inh HTS: inhibitors of S100A4-myosin IIA peptide binding, primary screen, biochemical, fluorescence polarization, TAMRA-MyoIIA peptide | Protein S100-A4 (Homo sapiens), P26447 | inhibition, % at 10.7 µM | hit rate 0.14% among 360,000 | AID 652163, 2013;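 active means mean inhibition of at least 70% across replicates, with every replicate also reaching that level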
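Material: S100A4 monomer (human). Medium: Calcium-containing HEPES buffer, pH 7.2. Probe or stimulus: labelled myosin peptide probe, 5 nM. Compound dosing: one concentration per compound. Timing: polarization read 5 min after assay mix addition, stable 5–60 min. Benchmarks: DMSO as neutral control, TFP as positive control.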
Starred values were filed as active, the others as inactive; x = no result given.

SMILES	CFTR F508del cor	ERAP1 HTS inh	Ecoli rRNA inh	SIRT5 block	S100A4 inh HTS
CN1/C(=C\C=C(C#N)C#N)C(C)(C)c2ccccc21	-2.5	-2.0	87.4	0.3	160.0*
O=c1ccc(S(=O)(=O)N2CCCC2)cn1Cc1nc(-c2ccc(F)cc2)no1	-1.7	3.6	2.4	-3.5	-3.7
CC1CCCC(NC(=O)COC(=O)Cc2cn3ccsc3n2)C1C (stereo not given)	x	4.1	5.2	15.3*	-2.5
CC(C)NC(=O)Nc1ccc2c(c1)C(=O)N([C@H](C)CO)C[C@H](C)[C@@H](CN(C)Cc1ccc(Cl)c(Cl)c1)O2	0.6	2.6	5.6	24.3*	-17.8
O=C(C[C@H]1C[C@@H]2c3cc(NS(=O)(=O)c4ccc(F)cc4)ccc3O[C@@H]2[C@H](CO)O1)NC1CCCCC1	3.4	4.1	-4.6	0.3	-13.6
COC(=O)c1cccc(NC(=O)c2ccc(S(=O)(=O)N(C)c3ccccc3OC)cc2)c1	-2.5	0.4	-12.7	x	-3.5
Cc1ccc(S(=O)(=O)Nc2ccc3c(c2)CC(=O)N([C@@H](C)CO)C[C@H](C)[C@@H](CN(C)Cc2ccc(-c4ccccc4)cc2)O3)cc1	1.1	-1.7	-0.8	18.8*	11.0
C[C@@H]1CN([C@@H](C)CO)C(=O)c2cc(NC(=O)CCC(F)(F)F)ccc2O[C@@H](C)CCCCO[C@H]1CN(C)S(=O)(=O)c1ccc(F)cc1	-0.4	-3.6	-0.3	4.8	-81.3
O=C(NC(=S)N1CCc2ccccc21)c1ccc(Br)o1	2.7	-3.2	-42.5*	0.3	1.8
C[C@@H]1CCCCO[C@H](CN(C)C(=O)NC2CCCCC2)[C@H](C)CN([C@@H](C)CO)C(=O)c2cc(NS(C)(=O)=O)ccc2O1	0.7	x	-3.8	x	x
C/C(=N\NC(=O)c1cc(C)nc2ccccc12)c1ccccn1	2.2	4.0	-24.4*	0.8	-4.6
CC(=O)N1[C@H](CO)[C@@H](c2ccccc2)[C@@H]1CN(C)C(=O)c1ccccc1F	-4.6	1.5	0.9	-3.7	-4.9
CC(=O)N(c1ccc2oc(=O)sc2c1)S(=O)(=O)c1ccc(C(=O)O)cc1	2.4	27.8	3.9	20.2*	-1.6
Cc1cccc(Nc2ccc([N+](=O)[O-])cc2C(=O)O)c1	-2.6	4.7	-5.6	x	-1.1
COCC(=O)N(C)C[C@H]1Oc2ncc(C3=CCCCC3)cc2C(=O)N([C@H](C)CO)C[C@H]1C	1.7	-2.1	0.2	-0.9	5.7
COc1cc(Cl)cc2c1Sc1ccccc1/C2=C/CCN(C)C	x	x	x	x	-1.8
CCC(=O)N1[C@H](CO)[C@H]2c3ccccc3N(S(=O)(=O)c3ccccc3C)C[C@H]21	1.0	2.2	-0.9	-1.2	-2.9
Cc1c(OC(C(=O)O)c2ccccc2)ccc2c(-c3ccccc3)cc(=O)oc12 (stereo not given)	1.8	6.5	-24.8*	12.7	3.7
O=C(c1ccc(F)cc1)N1CC(=O)N2[C@H](C1)[C@@H](c1ccc(C#Cc3ccc(F)cc3)cc1)[C@@H]2CO	2.2	-1.5	3.6	-4.0	-2.8
CCN(c1ccc(OC)cc1)S(=O)(=O)c1cc(-c2cc(C)no2)ccc1OC	0.9	-0.2	-31.0*	-1.2	0.0
CCCSc1ccc([C@@H]2[C@H]3C(=O)N(CC)C(=O)[C@H]3[C@]3(C(=O)OC)CCCN23)cc1	1.9	-0.3	-5.3	36.2*	-14.7
C1CCCCCC2(CCCCC1)OCC(CN1CCOCC1)O2 (stereo not given)	-0.4	x	x	x	x
CCCC(=O)Nc1ccc2c(c1)OC[C@@H](C)N(Cc1ccncc1)C[C@H](C)[C@H](OC)CN(C)C2=O	2.4	3.4	-5.2	0.9	121.0*
Cc1ccc(C)c(Nc2ccc3nonc3c2[N+](=O)[O-])c1	-2.2	-2.0	-1.9	-5.4	1.7
CSc1cccc(NC(=S)N(CCCN2CCC(C)CC2)Cc2cccs2)c1	0.5	0.9	-19.0*	6.0	1.6
CC(C)NC(=O)N(C)C[C@@H]1Oc2ccc(NS(C)(=O)=O)cc2CC(=O)N(C)C[C@@H]1C	x	x	4.3	x	x
COc1ccc(N2CCN(C(=O)C3CCN(S(=O)(=O)c4cccs4)CC3)CC2)cc1	-0.2	3.1	12.1	3.5	-0.7

From PubChem BioAssay
